Data taken from ChEMBL document CHEMBL3875191, “Enhanced potency of bivalent small molecule gp41 inhibitors” (Bioorg Med Chem, 2017).
The source made the active and inactive calls. The rule behind the calls is not given here.

Legend:
[1] = (§1) Inhibition of HIV1 Ba-L gp41-induced virus-cell fusion between HIV1 Ba-L to MAGI cells expressing CCR5-tropic treated 3 hrs post infection measured after 48 hrs by beta-galactosidase based chemiluminescence assay; conditions: Human immunodeficiency virus 1, Ba-L
[2] = tested on: MAGI; experiment: as §1; conditions: Human immunodeficiency virus 1
[3] = tested on: Human immunodeficiency virus 1; experiment: Binding affinity to wild type HIV-1 Fe2(env2.0)3 peptide model of gp41 hydrophobic pocket at compound to peptide ratio of 1:1 by surface plasmon resonance assay
Method in brief: (§2)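 CM5 chip activated with EDC/NHS then PDEA; FeII(envC)3 (bpy-HR1 peptide ending in D-Cys, 5 µM in 25 mM Tris-acetate pH 7.0) coupled by disulfide. Blocked with L-cysteine, then washed with 1 mM ferrous ammonium sulfate. Reference surface lacked receptor. Analytes run at 0.098–50 µM in 20 mM Hepes, 150 mM NaCl, pH 7.0, 1% DMSO. Association 60 s, dissociation 300 s, DMSO bracketing. Kinetics fit to Langmuir 1:1 and 1:2 models.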

[4] = (§3) Inhibition of HIV1 gp41-induced cell-cell fusion between HXB2 viral envelope expressing human HL2/3 cells to CXCR4-tropic expressing TZM-bl cells after 6 hrs by LTR luciferase reporter gene assay; format: cell-based; conditions: Human immunodeficiency virus 1, HL2/3, 6 h
Method in brief: (§4)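 TZM-bl target cells (CD4, CCR5, CXCR4; HIV-1 LTR-driven firefly luciferase) at 25,000/well, cultured overnight, then given serially diluted inhibitor. 50,000 HL2/3 effector cells (HXB2 Env, Tat, Rev) were added and fusion ran 6 h in reduced-serum medium with 1% DMSO final. Luciferase was read, with 1% DMSO controls with and without HL2/3, in triplicate.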

[5] = Inhibition of fluorescently labeled C-terminal HR2 probe peptide binding to wild type HIV-1 Fe(env2.0)3 peptide model of gp41 hydrophobic pocket at compound to protein ratio of 1:1 by fluorescence assay; parameters: species or system Human immunodeficiency virus 1
[6] = Cytotoxicity against human HL2/3 cells assessed as decrease in cell viability by alamar blue/presto blue assay; format: toxicity, cell-based
Method in brief: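 Cell viability read with resazurin reagent (Alamar Blue or Presto Blue) under the same culture conditions as cell-cell fusion. TZM-bl targets (25,000/well, cultured overnight) with serially diluted compound, plus 50,000 HL2/3 effectors/well. 6 h in reduced-serum medium, 1% DMSO final.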

[7] = (§5) Inhibition of HIV1 3B gp41-induced virus-cell fusion between HIV1 3B to MAGI cells expressing CXCR4-tropic treated 3 hrs post infection measured after 48 hrs by beta-galactosidase based chemiluminescence assay; conditions: Human immunodeficiency virus 1, 3B
[8] = tested on: MAGI; experiment: as §5; conditions: Human immunodeficiency virus 1
[9] = tested on: Human immunodeficiency virus 1; experiment: Binding affinity to wild type HIV-1 HXB2 Fe2(env2.0)3 peptide model of gp41 hydrophobic pocket at >10 uM by surface plasmon resonance assay; method in brief: as §2
[10] = tested on: HL2/3; experiment: as §3; format: cell-based; conditions: Human immunodeficiency virus 1; method in brief: as §4
[11] = tested on: Human immunodeficiency virus 1; experiment: Binding affinity to wild type HIV-1 HXB2 Fe2(env2.0)3 peptide model of gp41 hydrophobic pocket at <10 uM by surface plasmon resonance assay; method in brief: as §2
[12] = Ratio of Kd for wild type HIV-1 Fe2(env2.0)3 peptide model of gp41 hydrophobic pocket assessed as dissociation constant for first binding interaction to Ka for wild type HIV-1 Fe2(env2.0)3 peptide model of gp41 hydrophobic pocket assessed as association constant for first binding interaction; parameters: species or system Human immunodeficiency virus 1
[13] = Inhibition of fluorescently labeled C-terminal HR2 probe peptide binding to wild type HIV-1 Fe(env2.0)3 peptide model of gp41 hydrophobic pocket assessed as inhibition constant for first binding interaction at compound to protein ratio of 1:2 by fluorescence assay; parameters: species or system Human immunodeficiency virus 1
[14] = Inhibition of fluorescently labeled C-terminal HR2 probe peptide binding to wild type HIV-1 Fe(env2.0)3 peptide model of gp41 hydrophobic pocket assessed as inhibition constant for second binding interaction at compound to protein ratio of 1:2 by fluorescence assay; parameters: species or system Human immunodeficiency virus 1

SMILES	IC50 [1] [µM]	IC90 [2] [µM]	RUmax [3]	IC50 [4] [µM]	Ki [5] [µM]	CC50 [6] [µM]	IC50 [7] [µM]	IC90 [8] [µM]	Activity [9]	IC90 [10] [µM]	Activity [11]	Kd [12] [µM]	Ki [13] [µM]	Ki [14] [µM]
O=C(CCc1c[nH]c2ccccc12)NCCCCCC(=O)Nc1ccc(C(=O)N[C@@H](Cc2c[nH]c3ccccc23)C(=O)O)cc1OCc1ccc(Cl)cc1	13	26.5	93	2.2	3.4	> 100	14.3	27.1	–	–	–	–	–	–
Nc1ccc(C(=O)N[C@@H](Cc2c[nH]c3ccccc23)C(=O)O)cc1OCCc1c[nH]c2ccccc12	> 50	> 50	59	22	7.2	> 50	> 50	> 50	Active	80	Active	–	–	–
O=C(CCc1c[nH]c2ccccc12)NCCCCCC(=O)Nc1ccc(C(=O)N[C@@H](Cc2c[nH]c3ccccc23)C(=O)O)cc1OCCc1c[nH]c2ccccc12	13.7	31.1	95	1.3	1.2	> 100	17.3	30.5	–	–	–	–	–	–
O=C(CCC(=O)Nc1ccc(C(=O)N[C@@H](Cc2c[nH]c3ccccc23)C(=O)O)cc1OCCc1c[nH]c2ccccc12)NCCOCCOCCOCCNC(=O)CCC(=O)Nc1ccc(C(=O)N[C@@H](Cc2c[nH]c3ccccc23)C(=O)O)cc1OCCc1c[nH]c2ccccc12	3.6	> 100	160	0.6	1 to 2.3	> 100	3.8	70	–	–	–	32	20	0.2
Nc1ccc(C(=O)N[C@@H](Cc2c[nH]c3ccccc23)C(=O)O)cc1OCc1ccc(Cl)cc1	–	–	56	24	15	> 50	–	–	–	–	–	–	–	–
O=C(CCC(=O)Nc1ccc(C(=O)N[C@@H](Cc2c[nH]c3ccccc23)C(=O)O)cc1OCc1ccc(Cl)cc1)NCCOCCOCCOCCNC(=O)CCC(=O)Nc1ccc(C(=O)N[C@@H](Cc2c[nH]c3ccccc23)C(=O)O)cc1OCc1ccc(Cl)cc1	–	–	157	0.4	5.3 to 8.5	> 100	5.1	–	–	–	–	43	–	–
